Experimental data from different studies.
Target: Serine/threonine-protein kinase Sgk2 (SGK2, Homo sapiens, UniProt Q9HBY8)
Residues used in one study (Q9HBY8 1-367): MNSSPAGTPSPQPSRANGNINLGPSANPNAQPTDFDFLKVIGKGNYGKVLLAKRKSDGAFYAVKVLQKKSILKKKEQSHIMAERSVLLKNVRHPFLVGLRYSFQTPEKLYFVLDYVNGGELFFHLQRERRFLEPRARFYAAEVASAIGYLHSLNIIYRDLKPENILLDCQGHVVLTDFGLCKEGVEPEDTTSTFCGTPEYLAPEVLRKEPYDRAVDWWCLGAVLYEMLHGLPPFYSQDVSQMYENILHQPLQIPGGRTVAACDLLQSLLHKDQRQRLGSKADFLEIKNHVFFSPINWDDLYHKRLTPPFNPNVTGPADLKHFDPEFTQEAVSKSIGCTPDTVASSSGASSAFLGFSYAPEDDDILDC

O=C(NCCCN1CCOCC1)c1ccc(Nc2nccc(-c3cc4ccccc4s3)n2)cc1 — remaining binding (binding; competition with immobilised ligand; 1 µM): 55%
C[C@H]1CCN(c2nccc(-c3cnn4ncccc34)n2)C1 — remaining binding (binding; 1 µM): 65%
COc1ccc2c(c1)O[C@H](c1ccc(OC)c(OC)c1)C[C@@H]2NC(=O)C1(c2ccc3c(c2)OC(F)(F)O3)CC1 — remaining binding (cell-free assay; competition with immobilised ligand; 1 µM): 100%
CC1CCCN1c1nccc(-c2cnn3ncccc23)n1 (centres unmarked) — remaining binding (binding; 1 µM): 94%
FC(F)(F)Oc1cccc(-c2cnc3ccc(-c4ccncc4)nn23)c1 — remaining binding (binding; competition with immobilised ligand; 5 µM): 77%
N[C@@H]1CCN(c2nccc(-c3cnn4ncccc34)n2)C1 — remaining binding (binding; 1 µM): 100%
C=CC(=O)N1CCC(C(=O)NCC(=O)N2CCN(c3nc(-c4cnc(N)nc4C(F)F)nc(N4CCOCC4)n3)CC2)CC1 — remaining binding (binding; competition with immobilised ligand; 1 µM): 86%
O=C(NCc1ncc(C(F)(F)F)cc1Cl)c1ccc2c(c1)C1(CCS(=O)(=O)CC1)[C@H](C1CC1)N2S(=O)(=O)c1ccc(F)cc1 — remaining binding (cell-free assay; competition with immobilised ligand; 1 µM): 83%
COc1cnc(Nc2cccc(S(N)(=O)=O)c2)nc1N1CCN(c2ccccc2)C(=O)C1 — remaining binding (binding; competition with immobilised ligand; 1 µM): 83%
Cc1cc(C)c(-n2ccn3nc(-c4cccnc4)cc23)cc1NC(=O)c1cc(C#N)cc(S(F)(F)(F)(F)F)c1 — remaining binding (cell-free assay; competition with immobilised ligand; 0.1 µM): 100%
COc1ncc2cc3ccccc3nc2c1C#N — remaining binding (cell-free assay; competition with immobilised ligand; 5 µM): 98%
COCCOc1nc(-c2ccc(Cl)nc2)nc2c1CN(C(=O)c1ncn3ccccc13)CC2 — remaining binding (cell-free assay; competition with immobilised ligand; 0.1 µM): 88%
CN(c1nccc(-c2cnn3ncccc23)n1)C1CC1 — remaining binding (binding; 1 µM): 86%
O=C(NCC1CCOCC1)c1n[nH]cc1NC(=O)c1c(F)cccc1F — remaining binding (binding; competition with immobilised ligand; 1 µM): 94%
Cc1nc(N2CC[C@@H](O)C2)ncc1-c1cc(C(F)(F)F)cc2[nH]ncc12 — remaining binding (binding; competition with immobilised ligand; 1 µM): 88%
Cc1cnc(Nc2ccc(C(=O)N3CCC(N4CCCC4)CC3)cc2)nc1-c1cc2ccccc2s1 — remaining binding (binding; competition with immobilised ligand; 1 µM): 29%
F[C@@H]1CCN(c2nccc(-c3cnn4ncccc34)n2)C1 — remaining binding (binding; 1 µM): 92%
Cn1cc(Cl)c2c(Oc3c(F)cc(Nc4cc(Cl)nc(N)n4)cc3F)ccnc21 — remaining binding (cell-free assay; competition with immobilised ligand; 0.1 µM): 86%
O=C(c1ccc(Nc2nccc(-c3cc4ccccc4s3)n2)cc1)N1CCC(N2CCCC2)CC1 — remaining binding (binding; competition with immobilised ligand; 1 µM): 47%
CN(CCCC(F)(F)F)c1nccc(-c2cnn3ncccc23)n1 — remaining binding (binding; 1 µM): 93%
